Assays:
[1] = biological target: T1, Glycylpeptide N-tetradecanoyltransferase (Plasmodium falciparum (isolate 3D7), UniProt Q8ILW6); assay: Inhibition of Plasmodium falciparum N-myristoyltransferase using [3H]-myristoyl-CoA and GLYVSRLFNRLFQKK(Biotin)-NH2 as substrate after 30 mins scintillation proximity assay
T1 sequence (Q8ILW6 whole entry): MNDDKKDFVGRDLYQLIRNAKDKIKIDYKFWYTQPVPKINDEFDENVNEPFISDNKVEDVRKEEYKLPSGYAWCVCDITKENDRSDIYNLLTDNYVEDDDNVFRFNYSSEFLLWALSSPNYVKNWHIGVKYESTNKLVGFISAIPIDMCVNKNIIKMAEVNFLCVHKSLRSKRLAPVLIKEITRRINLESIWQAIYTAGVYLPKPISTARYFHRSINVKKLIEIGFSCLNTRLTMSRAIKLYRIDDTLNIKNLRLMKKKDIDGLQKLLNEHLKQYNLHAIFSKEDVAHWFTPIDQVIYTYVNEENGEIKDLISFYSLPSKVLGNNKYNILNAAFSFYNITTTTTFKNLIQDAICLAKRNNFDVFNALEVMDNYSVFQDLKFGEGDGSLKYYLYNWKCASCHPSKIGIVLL

[2] = Selectivity index, ratio of IC50 for human N-myristoyltransferase to IC50 for Plasmodium falciparum N-myristoyltransferase
Summary of the method: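 Buffer was 30 mM Tris pH 7.4 with 4% DMSO; 30 min at 37 °C. Reaction stopped with streptavidin beads at pH 4. […] Ratio is IC50(HsNMT1)/IC50(PfNMT).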

Plasmodium falciparum = assay: Antiplasmodial activity against trophozoite-stage of Plasmodium falciparum 3D7 after 48 hrs by FACS analysis; type: functional, organism-based; conditions: 3D7, 48 h
Summary of the method: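 Synchronous late-trophozoite 3D7 cultures at 1% parasitemia and 2% hematocrit with 0.5% DMSO, exposed to inhibitor from 10 μM down to 0.31 μM for a 48 h cycle at 37 °C. Aliquots stained with diluted hydroethidine for 20 min at 37 °C, then parasitemia read by flow cytometry. Untreated parasites and uninfected RBCs served as controls. EC50 from nonlinear regression, triplicate wells.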

[3] = biological target: T2, Glycylpeptide N-tetradecanoyltransferase 1 (Homo sapiens, UniProt P30419); assay: Inhibition of human N-myristoyltransferase using [3H]-myristoyl-CoA and GLYVSRLFNRLFQKK(Biotin)-NH2 as substrate after 30 mins scintillation proximity assay
T2 sequence (P30419 whole entry): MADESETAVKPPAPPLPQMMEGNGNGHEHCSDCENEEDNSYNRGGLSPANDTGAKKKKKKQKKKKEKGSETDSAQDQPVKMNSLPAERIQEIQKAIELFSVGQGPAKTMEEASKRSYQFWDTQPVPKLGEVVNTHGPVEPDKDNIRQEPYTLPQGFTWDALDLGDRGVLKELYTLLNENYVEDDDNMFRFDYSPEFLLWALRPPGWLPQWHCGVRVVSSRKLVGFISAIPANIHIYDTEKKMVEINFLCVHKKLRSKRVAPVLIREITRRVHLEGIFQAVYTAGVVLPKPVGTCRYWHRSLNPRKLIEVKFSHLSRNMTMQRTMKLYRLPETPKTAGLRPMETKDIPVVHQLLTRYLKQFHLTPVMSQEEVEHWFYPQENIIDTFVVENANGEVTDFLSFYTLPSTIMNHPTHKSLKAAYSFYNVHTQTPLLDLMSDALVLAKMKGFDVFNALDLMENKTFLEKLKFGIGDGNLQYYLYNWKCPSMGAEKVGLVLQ

[4] = Inhibition of Plasmodium vivax wild type N-myristoyltransferase using [3H]-myristoyl-CoA and GLYVSRLFNRLFQKK(Biotin)-NH2 as substrate after 30 mins scintillation proximity assay
[5] = biological target: Glycylpeptide N-tetradecanoyltransferase (Plasmodium vivax (strain Salvador I), UniProt A5K1A2, Y211A); assay: Inhibition of Plasmodium vivax […] N-myristoyltransferase Y211A mutant using [3H]-myristoyl-CoA and GLYVSRLFNRLFQKK(Biotin)-NH2 as substrate after 30 mins scintillation proximity assay
Sequence of Glycylpeptide N-tetradecanoyltransferase (Plasmodium vivax (strain Salvador I), UniProt A5K1A2, Y211A) (A5K1A2 whole entry Y211A): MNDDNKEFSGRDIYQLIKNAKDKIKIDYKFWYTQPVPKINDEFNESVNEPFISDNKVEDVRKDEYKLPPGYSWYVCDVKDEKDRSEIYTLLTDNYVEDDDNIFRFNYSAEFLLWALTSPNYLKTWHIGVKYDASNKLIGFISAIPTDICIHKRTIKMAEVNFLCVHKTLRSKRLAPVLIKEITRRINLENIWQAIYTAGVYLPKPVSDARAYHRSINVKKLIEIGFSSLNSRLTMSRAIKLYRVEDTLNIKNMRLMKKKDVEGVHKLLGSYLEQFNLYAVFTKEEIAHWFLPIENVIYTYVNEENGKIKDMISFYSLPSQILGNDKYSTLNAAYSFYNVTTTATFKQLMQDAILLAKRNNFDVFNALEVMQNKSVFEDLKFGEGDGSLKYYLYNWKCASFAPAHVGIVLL
Summary of the method: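 Purified NMT per 100 µL well: PfNMT 9.4 ng, PvNMT 4.8 ng, PvNMT Y211A 19.2 ng. Each well also held 62.5 nM [3H]-myristoyl-CoA and 500 nM biotinylated peptide in pH 7.4 Tris buffer with 4% DMSO. Incubation ran 30 min at 37°C. Reactions were stopped with streptavidin beads at pH 4 and counted after overnight settling. Inhibitor ranged 500 µM–2 nM. IC50 came from nonlinear regression, in duplicate.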

[6] = biological target: Glycylpeptide N-tetradecanoyltransferase 1 (Homo sapiens, UniProt P30419, Y296A); assay: Inhibition of human N-myristoyltransferase Y296A mutant using [3H]-myristoyl-CoA and GLYVSRLFNRLFQKK(Biotin)-NH2 as substrate after 30 mins scintillation proximity assay
Sequence of Glycylpeptide N-tetradecanoyltransferase 1 (Homo sapiens, UniProt P30419, Y296A) (P30419 whole entry Y296A): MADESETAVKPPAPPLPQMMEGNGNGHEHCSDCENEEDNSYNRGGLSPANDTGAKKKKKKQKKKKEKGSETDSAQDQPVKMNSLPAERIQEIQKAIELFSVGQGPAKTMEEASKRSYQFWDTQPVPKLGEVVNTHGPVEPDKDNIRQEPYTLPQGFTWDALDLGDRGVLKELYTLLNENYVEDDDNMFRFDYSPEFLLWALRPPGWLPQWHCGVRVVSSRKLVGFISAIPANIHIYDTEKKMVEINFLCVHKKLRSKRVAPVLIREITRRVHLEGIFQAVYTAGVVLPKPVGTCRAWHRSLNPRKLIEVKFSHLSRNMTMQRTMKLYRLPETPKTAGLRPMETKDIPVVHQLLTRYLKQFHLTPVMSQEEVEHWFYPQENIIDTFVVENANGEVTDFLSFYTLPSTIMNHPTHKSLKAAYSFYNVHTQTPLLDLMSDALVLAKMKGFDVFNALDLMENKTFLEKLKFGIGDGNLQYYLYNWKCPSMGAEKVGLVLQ

SMILES | IC50 [1] | Ratio IC50 [2] | EC50 (Plasmodium falciparum) | further results
Cc1c(CCc2ccccc2)oc2cccc(OC3CCNCC3)c12 | 131 µM |  |  | 
Cc1c(C(=O)/C=C/c2ccccc2)oc2cccc(OC3CCNCC3)c12 | 3.5 µM | 14 | 2.5 µM | 
Cc1c(C(=O)OCc2ccccc2)oc2cccc(OC3CCNCC3)c12 | 0.27 µM | > 400 | 1.2 µM | IC50 [3]: > 100 µM
Cc1c(C(=O)Nc2ccccc2)oc2cccc(OC3CCNCC3)c12 | 28.8 µM | > 10 | 5.3 µM | 
CCOC(=O)c1oc2cccc(OCCCNCc3cccnc3)c2c1C | 51 µM |  |  | IC50 [3]: > 1000 µM
Cc1c(C(=O)OCCCc2ccccc2)oc2cccc(OC3CCNCC3)c12 | 36.2 µM |  |  | 
CCCCc1c(C)nc2ccc(OC)cc2c1SCCC#N |  |  |  | IC50 [4]: 32.7 µM; IC50 [5]: 150 µM
Cc1c(C(=O)NCc2cccc3ccccc23)oc2cccc(OC3CCNCC3)c12 |  | 28 | 2.4 µM | 
c1ccc(CSc2cc3c(OC4CCNCC4)cccc3o2)cc1 | 38.2 µM |  |  | 
Cc1c(C(=O)NC(C)C)oc2cccc(OC3CCNCC3)c12 | > 200 µM |  |  | 
Cc1c(COc2ccccc2)oc2cccc(OC3CCNCC3)c12 | 6.6 µM | > 16 |  | 
Cc1c(C(=O)OCc2cccc3ccccc23)oc2cccc(OC3CCNCC3)c12 | 1.4 µM |  |  | 
Cc1c(C(=O)c2ccccc2)oc2cccc(OC3CCNCC3)c12 | 22 µM | > 5 | 5.3 µM | 
Cc1c(-c2nc(Cc3ccccc3)no2)oc2cccc(OC3CCNCC3)c12 |  |  | 2.1 µM | IC50 [4]: 6.2 µM; IC50 [5]: 16.6 µM
Cc1c(/C=C/c2ccccc2)oc2cccc(OC3CCNCC3)c12 | 26.1 µM | > 10 |  | 
Cc1c(C(=O)NC2CCCCC2)oc2cccc(OC3CCNCC3)c12 | > 100 µM |  |  | 
Cc1c(COCc2ccccc2)oc2cccc(OC3CCNCC3)c12 | 7.1 µM | 14 | 4.5 µM | 
Cc1c(C(=O)OCCc2ccccc2)oc2cccc(OC3CCNCC3)c12 | 4.1 µM |  |  | 
Cc1c(C(=O)CCc2ccccc2)oc2cccc(OC3CCNCC3)c12 |  | > 20 | 4 µM | 
Cc1c(C(=O)NCc2ccccc2)oc2cccc(OC3CCNCC3)c12 | 13 µM |  |  | 
COc1cccc(COC(=O)c2oc3cccc(OC4CCNCC4)c3c2C)c1 |  |  |  | IC50 [3]: 45 µM; IC50 [5]: 2.7 µM; IC50 [6]: 10 µM
Cc1c(/C=C\c2ccccc2)oc2cccc(OC3CCNCC3)c12 | 72 µM |  |  | 
CCOC(=O)c1oc2cccc(OC3CCNCC3)c2c1C | 16.5 µM |  | 15 µM | IC50 [3]: > 200 µM
Cc1c(-c2nc(-c3ccccc3)no2)oc2cccc(OC3CCNCC3)c12 | 17.9 µM | > 12 |  | 
O=S(=O)(Cc1ccccc1)c1cc2c(OC3CCNCC3)cccc2o1 | > 200 µM |  |  | 
Cc1c(C(=O)OCC2CCCCC2)oc2cccc(OC3CCNCC3)c12 | 9.7 µM |  |  | 
Cc1c(C(=O)Oc2ccccc2)oc2cccc(OC3CCNCC3)c12 | 24.4 µM | > 20 | 10 µM | 

Reference: ChEMBL document CHEMBL2169879, “Design and synthesis of inhibitors of Plasmodium falciparum N-myristoyltransferase, a promising target for antimalarial drug discovery” (J Med Chem, 2012)
